Measurements as given in ChEMBL document CHEMBL1137710, “Synthesis and in vitro antitumor activity of new quinoxaline derivatives” (2009).

Experiments:
Format in all cases: functional
[1] = test system: SF-539; assay: Growth inhibition of human SF539 cells after 48 hrs by sulforhodamine B assay; details: SF-539, 48 h
Procedure, shortened: (§1)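 NCI 60-human-tumor-cell-line panel, with compounds tested over a 5-log dose range. Values are taken from dose-response curves as log10 molar concentrations: GI50 is 50% net growth inhibition, TGI is total growth inhibition, and LC50 is 50% net cell death.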

[2] = test system: T47D; assay: Growth inhibition of human T47D cells after 48 hrs by sulforhodamine B assay
Procedure, shortened: (§2)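 Run in the NCI 60-human-tumour-cell-line panel, tested over a 5-log dose range. Dose–response curves gave three values per cell line, each as a log10 molar concentration: GI50 (50% inhibition of net cell growth), TGI (total inhibition of net growth) and LC50 (50% net cell death). The mean graph midpoint is the arithmetic mean over all lines, with insensitive lines entered at the highest concentration tested.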

[3] = test system: OVCAR-3; assay: Growth inhibition of human OVCAR-3 cells after 48 hrs by sulforhodamine B assay; details: OVCAR-3, 48 h; procedure, shortened: as §1
[4] = test system: NCI-H226; assay: Growth inhibition of human NCI-H226 cells after 48 hrs by sulforhodamine B assay; details: NCI-H226, 48 h; procedure, shortened: as §1
[5] = test system: TK-10; assay: Growth inhibition of human TK10 cells after 48 hrs by sulforhodamine B assay; details: TK-10, 48 h; procedure, shortened: as §2
[6] = test system: PC-3; assay: Growth inhibition of human PC3 cells after 48 hrs by sulforhodamine B assay; details: PC-3, 48 h; procedure, shortened: as §1
[7] = test system: MOLT-4; assay: Growth inhibition of human MOLT4 cells after 48 hrs by sulforhodamine B assay; details: MOLT-4, 48 h; procedure, shortened: as §1
[8] = test system: MDA-MB-231; assay: Growth inhibition of human MDA-MB-231 cells after 48 hrs by sulforhodamine B assay; details: MDA-MB-231, 48 h; procedure, shortened: as §1
[9] = test system: UACC-257; assay: Growth inhibition of human UACC257 cells after 48 hrs by sulforhodamine B assay; details: UACC-257, 48 h; procedure, shortened: as §2
[10] = test system: CCRF-CEM; assay: Growth inhibition of human CCRF-CEM cells after 48 hrs by sulforhodamine B assay; procedure, shortened: as §1
[11] = test system: HL-60(TB); assay: Growth inhibition of human HL-60(TB) cells after 48 hrs by sulforhodamine B assay; details: HL-60, 48 h
Procedure, shortened: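 Tested only on compounds active in a three-line prescreen, in the NCI 60-human-tumour-cell-line panel over a 5-log dose range. Values come from dose–response curves as log10 molar GI50, the concentration inhibiting 50% net cell growth. Log10 TGI (total growth inhibition) and log10 LC50 (50% net cell death) were derived too. Mean graph midpoints include insensitive lines at the highest concentration tested.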

[12] = test system: ACHN; assay: Growth inhibition of human ACHN cells after 48 hrs by sulforhodamine B assay
[13] = test system: OVCAR-8; assay: Growth inhibition of human OVCAR8 cells after 48 hrs by sulforhodamine B assay; details: OVCAR-8, 48 h; procedure, shortened: as §1
[14] = test system: KM12; assay: Growth inhibition of human KM12 cells after 48 hrs by sulforhodamine B assay; details: KM12, 48 h; procedure, shortened: as §1
[15] = test system: COLO 205; assay: Growth inhibition of human COLO205 cells after 48 hrs by sulforhodamine B assay; details: COLO 205, 48 h; procedure, shortened: as §1
[16] = test system: Malme-3M; assay: Growth inhibition of human MALME-3M cells after 48 hrs by sulforhodamine B assay; procedure, shortened: as §1
[17] = test system: NCI/ADR-RES; assay: Growth inhibition of human NCI/ADR-RES cells after 48 hrs by sulforhodamine B assay; procedure, shortened: as §1
[18] = test system: OVCAR-5; assay: Growth inhibition of human OVCAR5 cells after 48 hrs by sulforhodamine B assay; details: OVCAR-5, 48 h; procedure, shortened: as §1
[19] = test system: RXF 393; assay: Growth inhibition of human RXF393 cells after 48 hrs by sulforhodamine B assay; details: RXF 393, 48 h; procedure, shortened: as §1
[20] = test system: HOP-92; assay: Growth inhibition of human HOP92 cells after 48 hrs by sulforhodamine B assay; details: HOP-92, 48 h; procedure, shortened: as §1
[21] = test system: SNB-19; assay: Growth inhibition of human SNB19 cells after 48 hrs by sulforhodamine B assay; details: SNB-19, 48 h; procedure, shortened: as §2
[22] = Growth inhibition of human Hs 578T cells after 48 hrs by sulforhodamine B assay; procedure, shortened: as §1
[23] = test system: SNB-75; assay: Growth inhibition of human SNB75 cells after 48 hrs by sulforhodamine B assay; details: SNB-75, 48 h; procedure, shortened: as §2
[24] = test system: HT-29; assay: Growth inhibition of human HT-29 cells after 48 hrs by sulforhodamine B assay; details: HT-29, 48 h; procedure, shortened: as §1
[25] = test system: NCI-H460; assay: Growth inhibition of human NCI-H460 cells after 48 hrs by sulforhodamine B assay; details: NCI-H460, 48 h; procedure, shortened: as §1
[26] = test system: EKVX; assay: Growth inhibition of human EKVX cells after 48 hrs by sulforhodamine B assay; procedure, shortened: as §1
[27] = test system: SR; assay: Growth inhibition of human SR cells after 48 hrs by sulforhodamine B assay; procedure, shortened: as §2
[28] = read-out: pLC50 (the source's name) (converted)

For `COc1ccc(CNc2nc3cc(N)cc(N)c3nc2-c2ccccc2)cc1OC`, which GI50 [1] is on record?
The GI50 was 20 µM.

And the LC50 [1]?
Its LC50 is greater than 100 µM.

And the TGI ([1]; read-out: pTGI (converted))?
Its TGI is 45.7 µM.

What about the GI50 [2] of the same compound?
Its GI50 is 4.47 µM.

And the CC50 [2, 28]?
The CC50 was greater than 100 µM.

What about the TGI ([2]; read-out: pTGI (converted)) of the same compound?
Its TGI is greater than 100 µM.

What about the GI50 [3] of the same compound?
The GI50 was 1.32 µM.

And the CC50 [3, 28]?
Its CC50 is 8.51 µM.

What about the TGI ([3]; read-out: pTGI (converted)) of the same compound?
Its TGI is 3.31 µM.

What about the GI50 [4] of the same compound?
The GI50 was 14.5 µM.

What about the LC50 [4] of the same compound?
The LC50 was 64.6 µM.

What about the TGI ([4]; read-out: pTGI (converted)) of the same compound?
Its TGI is 30.9 µM.

What about the GI50 [5] of the same compound?
Its GI50 is 16.6 µM.

And the CC50 [5, 28]?
Its CC50 is 64.6 µM.

And the TGI ([5]; read-out: pTGI (converted))?
The TGI was 32.4 µM.

What about the GI50 [6] of the same compound?
Its GI50 is 8.32 µM.

And the CC50 [6, 28]?
Its CC50 is 83.2 µM.

What about the TGI ([6]; read-out: pTGI (converted)) of the same compound?
The TGI was 27.5 µM.

What about the GI50 [7] of the same compound?
Its GI50 is 3.47 µM.

What about the LC50 [7] of the same compound?
The LC50 was greater than 100 µM.

And the TGI ([7]; read-out: pTGI (converted))?
The TGI was greater than 100 µM.

And the GI50 [8]?
The GI50 was 11.2 µM.

And the CC50 [8, 28]?
The CC50 was 79.4 µM.

And the TGI ([8]; read-out: pTGI (converted))?
Its TGI is 29.5 µM.

And the GI50 [9]?
Its GI50 is 12.9 µM.

And the CC50 [9, 28]?
Its CC50 is 55 µM.

And the TGI ([9]; read-out: pTGI (converted))?
Its TGI is 26.9 µM.

And the GI50 [10]?
Its GI50 is 3.47 µM.

What about the LC50 [10] of the same compound?
Its LC50 is greater than 100 µM.

What about the TGI ([10]; read-out: pTGI (converted)) of the same compound?
The TGI was 70.8 µM.

And the GI50 [11]?
Its GI50 is 3.16 µM.

And the LC50 [11]?
The LC50 was greater than 100 µM.

What about the TGI ([11]; read-out: pTGI (converted)) of the same compound?
Its TGI is 81.3 µM.

And the GI50 [12]?
The GI50 was 13.8 µM.

What about the CC50 [12, 28] of the same compound?
Its CC50 is 81.3 µM.

What about the TGI ([12]; read-out: pTGI (converted)) of the same compound?
Its TGI is 33.1 µM.

And the GI50 [13]?
Its GI50 is 6.76 µM.

And the CC50 [13, 28]?
The CC50 was greater than 100 µM.

What about the TGI ([13]; read-out: pTGI (converted)) of the same compound?
The TGI was 33.9 µM.

What about the GI50 [14] of the same compound?
Its GI50 is 13.2 µM.

And the LC50 (50% net cell kill) [14]?
The LC50 (50% net cell kill) was 72.4 µM.

And the TGI ([14]; read-out: pTGI (converted))?
The TGI was 30.9 µM.

And the GI50 [15]?
Its GI50 is 7.94 µM.

And the LC50 (50% net cell kill) [15]?
Its LC50 (50% net cell kill) is greater than 100 µM.

And the TGI ([15]; read-out: pTGI (converted))?
Its TGI is greater than 100 µM.

And the GI50 [16]?
The GI50 was 5.62 µM.

And the CC50 [16, 28]?
Its CC50 is 47.9 µM.

What about the TGI ([16]; read-out: pTGI (converted)) of the same compound?
The TGI was 18.6 µM.

What about the GI50 [17] of the same compound?
The GI50 was 17.8 µM.

And the CC50 [17, 28]?
The CC50 was greater than 100 µM.

What about the TGI ([17]; read-out: pTGI (converted)) of the same compound?
The TGI was 66.1 µM.

What about the GI50 [18] of the same compound?
Its GI50 is 20.9 µM.

And the CC50 [18, 28]?
Its CC50 is 81.3 µM.

What about the TGI ([18]; read-out: pTGI (converted)) of the same compound?
The TGI was 41.7 µM.

And the GI50 [19]?
The GI50 was 19.1 µM.

What about the CC50 [19, 28] of the same compound?
Its CC50 is greater than 100 µM.

And the TGI ([19]; read-out: pTGI (converted))?
The TGI was greater than 100 µM.

And the GI50 [20]?
Its GI50 is 13.5 µM.

And the LC50 (50% net cell death) [20]?
The LC50 (50% net cell death) was 66.1 µM.

What about the TGI ([20]; read-out: pTGI (converted)) of the same compound?
The TGI was 29.5 µM.

And the GI50 [21]?
Its GI50 is 25.7 µM.

What about the LC50 [21] of the same compound?
The LC50 was greater than 100 µM.

And the TGI ([21]; read-out: pTGI (converted))?
The TGI was greater than 100 µM.

What about the GI50 [22] of the same compound?
The GI50 was 33.9 µM.

And the CC50 [22, 28]?
The CC50 was greater than 100 µM.

And the TGI ([22]; read-out: pTGI (converted))?
The TGI was greater than 100 µM.

What about the GI50 [23] of the same compound?
Its GI50 is 16.2 µM.

What about the LC50 [23] of the same compound?
Its LC50 is 97.7 µM.

What about the TGI ([23]; read-out: pTGI (converted)) of the same compound?
Its TGI is 39.8 µM.

What about the GI50 [24] of the same compound?
Its GI50 is 1.86 µM.

And the LC50 [24]?
The LC50 was greater than 100 µM.

What about the TGI ([24]; read-out: pTGI (converted)) of the same compound?
The TGI was 24.5 µM.

What about the GI50 [25] of the same compound?
Its GI50 is 24 µM.

What about the LC50 (50% net cell kill) [25] of the same compound?
The LC50 (50% net cell kill) was greater than 100 µM.

What about the TGI ([25]; read-out: pTGI (converted)) of the same compound?
Its TGI is 91.2 µM.

And the GI50 [26]?
The GI50 was 5.89 µM.

And the LC50 (50% net cell kill) [26]?
Its LC50 (50% net cell kill) is greater than 100 µM.

What about the TGI ([26]; read-out: pTGI (converted)) of the same compound?
The TGI was 30.2 µM.

And the GI50 [27]?
The GI50 was 3.31 µM.

And the LC50 (concentration giving 50% net cell death) [27]?
Its LC50 (concentration giving 50% net cell death) is greater than 100 µM.

And the TGI ([27]; read-out: pTGI (converted))?
Its TGI is 18.2 µM.
